Source: paper PMC4160279 (Journal of the American Chemical Society, 2014)
pKd: −log10 of the molar value.

Experiments:
[1] = biological target: T1, P dimer VA115 (Human calicivirus NLV/VA98115/1998, UniProt Q91H12); experiment: Direct ESI-MS assay; type: binding; conditions: n = 3
T1 sequence (Q91H12 227-545): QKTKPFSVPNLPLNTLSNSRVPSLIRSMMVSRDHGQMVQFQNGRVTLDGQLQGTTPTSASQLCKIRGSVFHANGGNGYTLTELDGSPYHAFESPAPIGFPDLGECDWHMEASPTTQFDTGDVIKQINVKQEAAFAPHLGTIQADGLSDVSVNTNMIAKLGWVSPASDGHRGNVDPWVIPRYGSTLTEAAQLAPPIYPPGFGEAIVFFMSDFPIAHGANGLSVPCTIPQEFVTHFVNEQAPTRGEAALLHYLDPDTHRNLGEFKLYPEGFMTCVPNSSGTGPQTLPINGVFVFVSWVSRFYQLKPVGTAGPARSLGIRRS
Outline: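 Recombinant P dimer (P domain residues 222–539, made in E. coli via a GST fusion system) was titrated with at least four initial oligosaccharide concentrations, in triplicate. Example mix: 12 μM dimer, 80 μM ligand, 4 μM reference protein. Bound/free abundance ratios were taken as solution ratios after nonspecific-binding correction. Ka,int was fitted assuming two independent, equivalent sites.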

[2] = test system: NoV VA387 P dimer; experiment: Direct ESI-MS assay, NoV VA387 P dimer; design: species or system human NoV VA387 (GII.4); conditions: intrinsic (per binding site) association constant; aqueous ammonium acetate (200 mM), pH 7, 25 °C
Outline: (§1)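 Recombinant P dimer, buffer-exchanged into ammonium acetate and quantified by UV, was mixed (e.g., 12 μM) with ganglioside oligosaccharide (e.g., 80 μM) and reference protein (4 μM). Nanoelectrospray in negative ion mode used capillary −0.8 kV, cone 60 V and source 60 °C. Runs covered ≥4 initial ligand concentrations in triplicate. Ka,int came from bound/free abundance ratios, corrected for nonspecific binding, with two equivalent sites.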

[3] = test system: NoV VA115 P dimer; experiment: Direct ESI-MS assay, NoV VA115 P dimer; design: species or system human NoV VA115 (GI.3); conditions: intrinsic (per binding site) association constant; aqueous ammonium acetate (200 mM), pH 7, 25 °C
Outline: as §1

Compound | pKd [1] | Ka,int P dimer VA387 [2] | Ka,int P dimer VA115 [3] [M^–1] | Ka,int [1] [M⁻¹]
CC(=O)N[C@H]1[C@H](O[C@@H]2[C@H](O[C@]3(C(=O)O)C[C@H](O)[C@@H](NC(C)=O)[C@H]([C@H](O)[C@@H](CO)O[C@]4(C(=O)O)C[C@H](O)[C@@H](NC(C)=O)[C@H]([C@H](O)[C@H](O)CO)O4)O3)[C@@H](O)[C@H](O[C@H]3[C@H](O)[C@@H](O)C(O)O[C@@H]3CO)O[C@@H]2CO)O[C@H](CO)[C@H](O)[C@@H]1O[C@@H]1O[C@H](CO)[C@H](O)[C@H](O)[C@H]1O (stereo partly shown) [GD1b, GD1b ganglioside oligosaccharide (Galb1-3GalNAcb1-4(Neu5Aca2-8Neu5Aca2-3)Galb1-4Glc)] | 2.53 | – | – | –
CC(=O)N[C@H]1[C@H](O[C@@H]2[C@H](O[C@]3(C(=O)O)C[C@H](O)[C@@H](NC(C)=O)[C@H]([C@H](O)[C@@H](CO)O[C@]4(C(=O)O)C[C@H](O)[C@@H](NC(C)=O)[C@H]([C@H](O)[C@H](O)CO)O4)O3)[C@@H](O)[C@H](O[C@H]3[C@H](O)[C@@H](O)C(O)O[C@@H]3CO)O[C@@H]2CO)O[C@H](CO)[C@H](O)[C@@H]1O[C@@H]1O[C@H](CO)[C@H](O)[C@H](O)[C@H]1O (stereo partly shown) [GD1b] | – | do not show any detectable binding | 340 ± 50 | –
CC(=O)N[C@H]1[C@H](O[C@@H]2[C@H](O[C@]3(C(=O)O)C[C@H](O)[C@@H](NC(C)=O)[C@H]([C@H](O)[C@@H](CO)O[C@]4(C(=O)O)C[C@H](O)[C@@H](NC(C)=O)[C@H]([C@H](O)[C@H](O)CO)O4)O3)[C@@H](O)[C@H](O[C@H]3[C@H](O)[C@@H](O)C(O)O[C@@H]3CO)O[C@@H]2CO)O[C@H](CO)[C@H](O)[C@@H]1O (stereo partly shown) [GD2] | – | 150 ± 60 M^–1 | 700 ± 140 | –
CC(=O)N[C@H]1[C@H]([C@H](O)[C@H](O)CO)O[C@@](O[C@H](CO)[C@@H](O)[C@@H]2O[C@@](O[C@H]3[C@@H](O)[C@@H](CO)O[C@@H](O[C@H]4[C@H](O)[C@@H](O)C(O)O[C@@H]4CO)[C@@H]3O)(C(=O)O)C[C@H](O)[C@H]2NC(C)=O)(C(=O)O)C[C@@H]1O (stereo partly shown) [GD3] | – | 340 ± 60 M^–1 | 420 ± 140 | –
CC(=O)N[C@H]1[C@H](O[C@@H]2[C@H](O[C@]3(C(=O)O)C[C@H](O)[C@@H](NC(C)=O)[C@H]([C@H](O)[C@H](O)CO)O3)[C@@H](O)[C@H](O[C@H]3[C@H](O)[C@@H](O)C(O)O[C@@H]3CO)O[C@@H]2CO)O[C@H](CO)[C@H](O)[C@@H]1O[C@@H]1O[C@H](CO)[C@H](O)[C@H](O)[C@H]1O (stereo partly shown) [GM1a] | – | 350 ± 80 M^–1 | 400 ± 140 | –
CC(=O)N[C@H]1[C@H](O[C@@H]2[C@H](O)[C@@H](O)[C@H](O[C@H]3[C@H](O)[C@@H](O)C(O)O[C@@H]3CO)O[C@@H]2CO)O[C@H](CO)[C@H](O)[C@@H]1O[C@@H]1O[C@H](CO)[C@H](O)[C@H](O[C@]2(C(=O)O)C[C@H](O)[C@@H](NC(C)=O)[C@H]([C@H](O)[C@H](O)CO)O2)[C@H]1O (stereo partly shown) [GM1b] | – | 180 ± 60 M^–1 | 480 ± 110 | –
CC(=O)N[C@H]1[C@H](O[C@@H]2[C@H](O[C@]3(C(=O)O)C[C@H](O)[C@@H](NC(C)=O)[C@H]([C@H](O)[C@H](O)CO)O3)[C@@H](O)[C@H](O[C@H]3[C@H](O)[C@@H](O)C(O)O[C@@H]3CO)O[C@@H]2CO)O[C@H](CO)[C@H](O)[C@@H]1O (stereo partly shown) [GM2] | – | 360 ± 90 M^–1 | 700 ± 200 | –
CC(=O)N[C@H]1[C@H](O[C@@H]2[C@H](O[C@]3(C(=O)O)C[C@H](O)[C@@H](NC(C)=O)[C@H]([C@H](O)[C@H](O)CO)O3)[C@@H](O)[C@H](O[C@H]3[C@H](O)[C@@H](O)C(O)O[C@@H]3CO)O[C@@H]2CO)O[C@H](CO)[C@H](O)[C@@H]1O[C@@H]1O[C@H](CO)[C@H](O)[C@H](O[C@]2(C(=O)O)C[C@H](O)[C@@H](NC(C)=O)[C@H]([C@H](O)[C@@H](CO)O[C@]3(C(=O)O)C[C@H](O)[C@@H](NC(C)=O)[C@H]([C@H](O)[C@H](O)CO)O3)O2)[C@H]1O (stereo partly shown) [GT1a, GT1a ganglioside oligosaccharide (Neu5Aca2-8Neu5Aca2-3Galb1-3GalNAcb1-4(Neu5Aca2-3)Galb1-4Glc)] | – | – | – | 210 ± 70
CC(=O)N[C@H]1[C@H](O[C@@H]2[C@H](O[C@]3(C(=O)O)C[C@H](O)[C@@H](NC(C)=O)[C@H]([C@H](O)[C@H](O)CO)O3)[C@@H](O)[C@H](O[C@H]3[C@H](O)[C@@H](O)C(O)O[C@@H]3CO)O[C@@H]2CO)O[C@H](CO)[C@H](O)[C@@H]1O[C@@H]1O[C@H](CO)[C@H](O)[C@H](O[C@]2(C(=O)O)C[C@H](O)[C@@H](NC(C)=O)[C@H]([C@H](O)[C@@H](CO)O[C@]3(C(=O)O)C[C@H](O)[C@@H](NC(C)=O)[C@H]([C@H](O)[C@H](O)CO)O3)O2)[C@H]1O (stereo partly shown) [GT1a] | – | do not show any detectable binding | 210 ± 70 | –
CC(=O)N[C@H]1[C@H](O[C@@H]2[C@H](O[C@]3(C(=O)O)C[C@H](O)[C@@H](NC(C)=O)[C@H]([C@H](O)[C@@H](CO)O[C@]4(C(=O)O)C[C@H](O)[C@@H](NC(C)=O)[C@H]([C@H](O)[C@@H](CO)O[C@]5(C(=O)O)C[C@H](O)[C@@H](NC(C)=O)[C@H]([C@H](O)[C@H](O)CO)O5)O4)O3)[C@@H](O)[C@H](O[C@H]3[C@H](O)[C@@H](O)C(O)O[C@@H]3CO)O[C@@H]2CO)O[C@H](CO)[C@H](O)[C@@H]1O[C@@H]1O[C@H](CO)[C@H](O)[C@H](O)[C@H]1O (stereo partly shown) [GT1c] | – | <100 M^–1 | 260 ± 110 | –
CC(=O)NC1C(OC2C(CO)OC(OC3C(CO)OC(O)C(O)C3O)C(O)C2OC2(C(=O)O)CC(O)C(NC(C)=O)C(C(O)C(CO)OC3(C(=O)O)CC(O)C(NC(C)=O)C(C(O)C(CO)OC4(C(=O)O)CC(O)C(NC(C)=O)C(C(O)C(O)CO)O4)O3)O2)OC(CO)C(O)C1O (stereo not shown) [GT2] | – | <100 M^–1 | 230 ± 50 | –
CC(=O)NC1C(O)CC(OC(CO)C(O)C2OC(OC(CO)C(O)C3OC(OC4C(O)C(CO)OC(OC5C(CO)OC(O)C(O)C5O)C4O)(C(=O)O)CC(O)C3NC(C)=O)(C(=O)O)CC(O)C2NC(C)=O)(C(=O)O)OC1C(O)C(O)CO (stereo not shown) [GT3, GT3 ganglioside oligosaccharide (Neu5Aca2-8Neu5Aca2-8Neu5Aca2-3Galb1-4Glc)] | 2.49 | – | – | –
CC(=O)NC1C(O)CC(OC(CO)C(O)C2OC(OC(CO)C(O)C3OC(OC4C(O)C(CO)OC(OC5C(CO)OC(O)C(O)C5O)C4O)(C(=O)O)CC(O)C3NC(C)=O)(C(=O)O)CC(O)C2NC(C)=O)(C(=O)O)OC1C(O)C(O)CO (stereo not shown) [GT3] | – | do not show any detectable binding | 310 ± 150 | –
CC(=O)NC1C(O)CC(OC2C(O)C(OC3C(CO)OC(O)C(O)C3O)OC(CO)C2OC2OC(CO)C(O)C(OC3OC(CO)C(O)C(O)C3OC3OC(C)C(O)C(O)C3O)C2NC(C)=O)(C(=O)O)OC1C(O)C(O)CO (stereo not shown) [fucosyl-GM1] | – | 460 ± 150 M^–1 | 600 ± 130 | –
